Data published in ChEMBL document CHEMBL1135914, “Bioactive pseudopeptidic analogues and cyclostereoisomers of osteogenic growth peptide C-terminal pentapeptide, OGP(10-14)” (2002).
Non-standard residues stand in square brackets, D forms with d. Residues, ends and D or L forms follow the SMILES beside them. *: point of attachment. Desaminotyrosyl = O=C(CCc1ccc(O)cc1)*; NMeF = CN[C@@H](Cc1ccccc1)C(=O)O; Aib = CC(C)(N)C(=O)O; Ava = NCCCCC(=O)O; GABA = NCCCC(=O)O; βAla = NCCC(=O)O; Sar = CNCC(=O)O

Assays:
Type in all cases: functional, Mus musculus
[1] = (§1) Proliferative activity in fibroblastic […] cell culture relative to OGP(10-14)
Outline: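 Mouse NIH 3T3 fibroblasts from confluent cultures were seeded at 2 × 10⁴ cells/well in RMEM with 10% FCS at 37 °C in CO₂/air for 46 h, then washed and held serum-free for 2 h. Medium was then replaced with RMEM containing 4% fatty-acid-free BSA, with or without peptide. The peptide was dissolved at 10^-6 M, diluted, and pre-warmed for 30 min at 37 °C. The final concentration was 10^-11 M unless otherwise stated.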

[2] = Proliferative activity in osteoblastic MC3T3 E1 cell culture relative to OGP(10-14)
Outline: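 MC3T3 E1 osteoblastic cells were seeded at 2 × 10⁴ cells/well in RMEM with 10% FCS at 37 °C in CO₂/air. After 46 h in serum, they were washed, kept serum-free for 2 h, then switched to RMEM with 4% fatty-acid-free BSA, with or without peptide. The peptide was freshly dissolved at 10^-6 M, diluted, and preincubated for 30 min at 37 °C. The final concentration was 10^-13 M unless otherwise specified, with some dose-response runs.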

NIH3T3 = experiment: as §1
Outline: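 NIH 3T3 fibroblasts from confluent cultures in RMEM with 10% FCS, seeded at 2 × 10⁴ cells/well, 37 °C in CO₂/air. They were kept 46 h in FCS medium, then 2 h serum-free. Medium was switched to 4% fatty-acid-free BSA RMEM ± peptide, 10^-11 M final, preincubated 30 min at 37 °C. Read-out was cell number in triplicate wells, converted to treated/control ratio against OGP(10-14) reference.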

## O=C1CNC(=O)[C@H](Cc2ccc(O)cc2)NC(=O)CNC(=O)[C@H](Cc2ccccc2)NC(=O)CN1
[1]
  Relative potency: 1.02
[2]
  Relative potency: 0.95

## O=C1CNC(=O)[C@@H](Cc2ccc(O)cc2)NC(=O)CNC(=O)[C@@H](Cc2ccccc2)NC(=O)CN1
[1]
  Relative potency: 1.16
[2]
  Relative potency: 1.03

## O=C1CNC(=O)[C@@H](Cc2ccccc2)NC(=O)CNC(=O)[C@@H](Cc2ccc(O)cc2)NC(=O)CN1
[1]
  Relative potency: 0.84
[2]
  Relative potency: 0.69

## O=C1CNC(=O)[C@H](Cc2ccccc2)NC(=O)CNC(=O)[C@H](Cc2ccc(O)cc2)NC(=O)CN1
[1]
  Relative potency: 1.12
[2]
  Relative potency: 0.79

## O=C(O)CNC(=O)CNC(=O)[C@H](Cc1ccccc1)NCCNC(=O)CCc1ccc(O)cc1
[1]
  Relative potency: 0.67
[2]
  Relative potency: 0.61

## O=C(O)CNCCNC(=O)[C@H](Cc1ccccc1)NC(=O)CNC(=O)CCc1ccc(O)cc1
[1]
  Relative potency: 0.8
[2]
  Relative potency: 0.78

## O=C(O)CNC(=O)CNC[C@H](Cc1ccccc1)NC(=O)CNC(=O)CCc1ccc(O)cc1
[1]
  Relative potency: 0.88
[2]
  Relative potency: 0.7

## O=C(O)CCCCNC(=O)[C@H](Cc1ccccc1)NC(=O)CNC(=O)CCc1ccc(O)cc1
[1]
  Relative potency: 0.88
[2]
  Relative potency: 0.78

## O=C(O)CNC(=O)CNC(=O)[C@H](Cc1ccccc1)NC(=O)CNCCCc1ccc(O)cc1
[1]
  Relative potency: 0.79
[2]
  Relative potency: 0.81

## N[C@H](CNCC(=O)N[C@@H](Cc1ccccc1)C(=O)NCC(=O)NCC(=O)O)Cc1ccc(O)cc1
[1]
  Relative potency: 0.87
[2]
  Relative potency: 0.92

## CN(CC(=O)O)C(=O)CNC(=O)[C@H](Cc1ccccc1)NC(=O)CNC(=O)CCc1ccc(O)cc1 (Desaminotyrosyl-GFG[Sar]-OH)
[1]
  Relative potency: 0.14
[2]
  Relative potency: 0.16

## CN(CC(=O)NCC(=O)O)C(=O)[C@H](Cc1ccccc1)NC(=O)CNC(=O)CCc1ccc(O)cc1 (Desaminotyrosyl-GF[Sar]G-OH)
[1]
  Relative potency: 0.11
[2]
  Relative potency: 0.15

## CN(C(=O)CNC(=O)CCc1ccc(O)cc1)[C@@H](Cc1ccccc1)C(=O)NCC(=O)NCC(=O)O (Desaminotyrosyl-G[NMeF]GG-OH)
[1]
  Relative potency: 0.67
[2]
  Relative potency: 0.52

## CN(CC(=O)N[C@@H](Cc1ccccc1)C(=O)NCC(=O)NCC(=O)O)C(=O)CCc1ccc(O)cc1 (Desaminotyrosyl-[Sar]FGG-OH)
[1]
  Relative potency: 0.39
[2]
  Relative potency: 0.31

## O=C(O)C[C@@H]1NC(=O)CNC(=O)[C@H](Cc2ccccc2)NC(=O)CNC(=O)[C@H](Cc2ccc(O)cc2)NC1=O (cyclo(DYGFG))
[1]
  Relative potency: 0.11
[2]
  Relative potency: 0.14

## O=C1CNC(=O)CNC(=O)[C@H](Cc2ccccc2)NC(=O)CNC(=O)[C@H](Cc2ccc(O)cc2)NC(=O)CN1 (cyclo(FGGGYG))
[1]
  Relative potency: 0.2
[2]
  Relative potency: 0.26

## O=C1CNC(=O)[C@H](Cc2ccccc2)NC(=O)[C@@H]2CCCN2C(=O)[C@H](Cc2ccc(O)cc2)NC(=O)CN1 (cyclo(FGGYP))
[1]
  Relative potency: 0.9
[2]
  Relative potency: 0.99

## O=C1CNC(=O)CNC(=O)[C@H](Cc2ccccc2)NC(=O)CNC(=O)[C@H](Cc2ccc(O)cc2)NC(=O)CCCN1 (cyclo(FGG[GABA]YG))
[1]
  Relative potency: 0.22
[2]
  Relative potency: 0.2

## O=C1CNC(=O)CNC(=O)[C@H](Cc2ccccc2)NC(=O)CNC(=O)[C@H](Cc2ccc(O)cc2)NC(=O)CCN1 (cyclo(FGG[βAla]YG))
[1]
  Relative potency: 0.37
[2]
  Relative potency: 0.36

## O=C1CNC(=O)[C@H](Cc2ccccc2)NC(=O)CNC(=O)[C@H](Cc2ccc(O)cc2)N1 (cyclo(FGYG))
[1]
  Relative potency: 0.43
[2]
  Relative potency: 0.35

## CC1(C)NC(=O)[C@H](Cc2ccc(O)cc2)NC(=O)CNC(=O)CNC(=O)[C@H](Cc2ccccc2)NC1=O (cyclo([Aib]FGGY))
[1]
  Relative potency: 0.31
[2]
  Relative potency: 0.19

## O=C1CNC(=O)CNC(=O)[C@H](Cc2ccccc2)NC(=O)CNC(=O)[C@H](Cc2ccc(O)cc2)NC(=O)CCCCN1 (cyclo([Ava]YGFGG))
[1]
  Relative potency: 0.18
[2]
  Relative potency: 0.14

## H-GGFGY-OH
[1]
  Relative potency: 0.82
[2]
  Relative potency: 0.71

## H-YGFGG-OH
NIH3T3
  Relative potency: 1
[2]
  Relative potency: 1

## H-YPFGG-OH
[1]
  Relative potency: 0.96
[2]
  Relative potency: 0.89
